Measurements as given in ChEMBL document CHEMBL2021780, “Antineoplastic agents. 548. Synthesis of iodo- and diiodocombstatin phosphate prodrugs” (J Nat Prod, 2012).
≈ marks a conversion by molar mass, not a printed value.

Key:
MCF7 = assay: Growth inhibition of human MCF7 cells after 48 hrs by sulforhodamine B assay; assay type: functional; conditions: MCF7, 48 h
In short: (§1)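 NCI sulforhodamine B assay. Cells were seeded in 5% FBS/RPMI-1640 and incubated 24 h. Serial compound dilutions were then added for 48 h. Cells were fixed with trichloroacetic acid, stained with SRB and read by microplate reader. GI50 is the concentration giving 50% reduction in net protein increase, calculated from optical density data.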

NCI-H460 = assay: Growth inhibition of human NCI-H460 cells after 48 hrs by sulforhodamine B assay; assay type: functional; conditions: NCI-H460, 48 h; in short: as §1
DU-145 = assay: Growth inhibition of human DU145 cells after 48 hrs by sulforhodamine B assay; assay type: functional; conditions: DU-145, 48 h; in short: as §1
BXPC-3 = assay: Growth inhibition of human BxPC3 cells after 48 hrs by sulforhodamine B assay; assay type: functional; conditions: BXPC-3, 48 h; in short: as §1
KM-20L2 = assay: Growth inhibition of human KM20L2 cells after 48 hrs by sulforhodamine B assay; assay type: functional; conditions: KM-20L2, 48 h; in short: as §1
SF-268 = assay: Growth inhibition of human SF268 cells after 48 hrs by sulforhodamine B assay; assay type: functional; conditions: SF-268, 48 h; in short: as §1
P388 = assay: Growth inhibition of mouse P388 cells after 48 hrs by Z1 Beckman/Coulter particle counter analysis; assay type: functional; conditions: P388, 48 h, read-out: ED50 (the source's name)
In short: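 Mouse P388 leukemia cells were incubated 24 h in 10% horse serum/Fisher medium, then exposed 48 h to serial compound dilutions. ED50 was calculated from cell counts on a Coulter Z1 particle counter.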

Neisseria gonorrhoeae = assay: Antibacterial activity against Neisseria gonorrhoeae ATCC 49226 by broth microdilution method; assay type: functional
In short: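 Broth microdilution followed NCCLS standard methods. Compounds were reconstituted in sterile DMSO and diluted in the appropriate medium immediately before testing. MIC was taken as the lowest concentration giving no visible growth (optically clear). Assays were repeated on separate days.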

[1] = Solubility of the compound in water; assay type: physicochemical
In short: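 Solubility expressed as amount dissolving in 1 mL H₂O at 25 °C.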

[2] = Inhibition of purified tubulin assembly after 20 mins
In short: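 Purified tubulin at 10 μM in 0.8 M monosodium glutamate (pH 6.6), 0.4 mM GTP and 4% (v/v) DMSO, with varying compound concentrations. Extent of assembly was measured after 20 min at 30 °C.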

Row | Compound | GI50 (MCF7) [µg/mL] | GI50 (NCI-H460) [µg/mL] | GI50 (DU-145) [µg/mL] | GI50 (BXPC-3) [µg/mL] | GI50 (KM-20L2) [µg/mL] | GI50 (SF-268) [µg/mL] | EC50 (P388) [µg/mL] | MIC (Neisseria gonorrhoeae) [µg/mL] | solubility ([1]; water, read-out: solubility) [µg/mL] | solubility ([1]; buffer) | IC50 [2] [µM]
1 | COc1ccc(/C=C/c2cc(I)c(OC)c(OC)c2)cc1O [DIIODOCOMBSTATIN] | 0.18 (≈ 0.437 µM) | 0.21 (≈ 0.509 µM) | 0.27 (≈ 0.655 µM) | 2.7 (≈ 6.55 µM) | 1.7 (≈ 4.12 µM) | 0.55 (≈ 1.33 µM) | 0.189 (≈ 0.458 µM) |  |  |  | 
2 | COc1ccc(/C=C\c2cc(I)c(OC)c(I)c2)cc1OP(=O)(O)O.OCN(CO)CO.OCN(CO)CO | 0.047 | 0.025 | 0.021 | 0.33 | 0.94 | 0.04 | 0.026 | < 0.5 |  |  | 
3 | C1CCNCC1.C1CCNCC1.COc1ccc(/C=C\c2cc(I)c(OC)c(I)c2)cc1OP(=O)(O)O | 0.07 | 0.025 | 0.025 | 0.33 | > 1 | 0.041 | 0.011 | < 0.5 |  |  | 
4 | C1CCNCC1.C1CCNCC1.COc1ccc(/C=C\c2cc(I)c(OC)c(OC)c2)cc1OP(=O)(O)O | 0.0065 | 0.0036 | 0.0029 | 0.32 | 0.51 | 0.0044 | 0.0026 |  | ≥ 4000 |  | 
5 | COc1ccc(/C=C\c2cc(O)c(OC)c(OC)c2)cc1O | 0.49 (≈ 1.62 µM) | 0.19 (≈ 0.628 µM) | 0.0043 (≈ 0.0142 µM) | 2.3 (≈ 7.61 µM) | 1.2 (≈ 3.97 µM) | 0.0083 (≈ 0.0275 µM) | 0.26 (≈ 0.86 µM) |  |  |  | 
6 | COc1ccc(/C=C/c2cc(I)c(OC)c(I)c2)cc1O | 0.94 (≈ 1.85 µM) | 3.4 (≈ 6.69 µM) | 5.8 (≈ 11.4 µM) | 3 (≈ 5.9 µM) | > 10 | 3.3 (≈ 6.49 µM) | > 10 |  |  |  | 
7 | COC(=O)CN.COC(=O)CN.COc1ccc(/C=C\c2cc(I)c(OC)c(I)c2)cc1OP(=O)(O)O | 0.1 | 0.03 | 0.023 | 0.36 | > 1 | 0.054 | 0.011 | < 0.5 |  |  | 
8 | COC(=O)[C@@H](N)Cc1c[nH]c2ccccc12.COC(=O)[C@@H](N)Cc1c[nH]c2ccccc12.COc1ccc(/C=C\c2cc(I)c(OC)c(I)c2)cc1OP(=O)(O)O | 0.22 | 0.033 | 0.026 | 0.37 | > 1 | 0.086 | 0.017 | < 0.5 |  |  | 
9 | C1COCCN1.C1COCCN1.COc1ccc(/C=C\c2cc(I)c(OC)c(OC)c2)cc1OP(=O)(O)O | 0.0047 | 0.0036 | 0.0026 | 0.21 | 0.24 | 0.0037 | 0.0032 | 16 |  |  | 
10 | COC(=O)[C@@H](N)Cc1c[nH]c2ccccc12.COC(=O)[C@@H](N)Cc1c[nH]c2ccccc12.COc1ccc(/C=C\c2cc(I)c(OC)c(OC)c2)cc1OP(=O)(O)O | 0.035 | 0.0034 | 0.003 | 0.26 | 0.59 | 0.0097 | 0.0022 | 4 |  |  | 
11 | C1COCCN1.C1COCCN1.COc1ccc(/C=C\c2cc(I)c(OC)c(I)c2)cc1OP(=O)(O)O | 0.066 | 0.033 | 0.028 | 0.35 | > 1 | 0.054 | 0.014 | < 0.5 |  |  | 
12 | COc1ccc(/C=C\c2cc(I)c(OC)c(OC)c2)cc1OP(=O)([O-])[O-].[Li+].[Li+] | 0.0038 | 0.0039 | 0.0043 | 0.49 |  | 0.004 | 0.017 |  |  | >= 2.4 mg/ml | 
13 | COc1ccc(/C=C\c2cc(I)c(OC)c(OC)c2)cc1OP(=O)(O)O.OCN(CO)CO.OCN(CO)CO | 0.0048 | 0.004 | 0.0047 | 0.37 | 0.4 | 0.0043 | 0.0029 | 32 |  |  | 
14 | COc1ccc(/C=C\c2cc(I)c(OC)c(I)c2)cc1OP(=O)([O-])[O-].[Li+].[Li+] |  | 0.05 | 0.032 | 0.37 |  | 0.05 | 0.021 | < 0.5 |  | >= 4 mg/ml | 
15 | COc1ccc(/C=C\c2cc(F)c(OC)c(OC)c2)cc1O [FLUORCOMBSTATIN] | 0.0027 (≈ 0.00887 µM) | 0.0032 (≈ 0.0105 µM) | 0.0019 (≈ 0.00624 µM) |  | > 1 | 0.0016 (≈ 0.00526 µM) | 0.002 (≈ 0.00657 µM) |  |  |  | 
16 | COC(=O)CN.COC(=O)CN.COc1ccc(/C=C\c2cc(I)c(OC)c(OC)c2)cc1OP(=O)(O)O | 0.0044 | 0.0031 | 0.0021 | 0.16 | 0.32 | 0.0033 | 0.0026 |  | ≥ 2000 |  | 
17 | COc1ccc(/C=C\c2cc(OC)c(OC)c(OC)c2)cc1OP(=O)([O-])[O-].[Na+].[Na+] [FOSBRETABULIN DISODIUM] |  | 0.029 | 0.0072 | 0.23 | 0.034 | 0.036 | 0.0004 |  |  |  | > 40
